Source: ChEMBL document CHEMBL3244034, “Semisynthetic cephalosporins. Synthesis and structure-activity relationships of 7-(1-pyrryl)- and 7-(1-indolyl)acetamidocephalosporin derivatives” (1978)
≈ marks a conversion by molar mass, not a printed value. Calls of active or inactive are those of the source. The calls are words filed in the database; no cut-off is given here.

Assays:
[1] = system: Staphylococcus aureus; assay: Antibacterial activity against benzylpenicillin-resistant Staphylococcus aureus after 17 hrs by serial two fold dilution method; type: functional
Method in brief: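 Agar dilution MIC. Compound was serially diluted twofold in Mueller-Hinton agar. The surface was inoculated with a diluted 18-24-h broth culture […]. Plates were incubated 17 h at 37 °C. MIC was taken as the lowest concentration giving complete or virtually complete inhibition of visible growth.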

[2] = system: Staphylococcus aureus; assay: Antibacterial activity against Staphylococcus aureus after 17 hrs by serial two fold dilution method; type: functional
Method in brief: (§1)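 Agar dilution MIC: compound serially diluted twofold in Mueller-Hinton agar. Plate surfaces were inoculated with a suitably diluted 18-24-h broth culture and incubated 17 h at 37 °C. MIC was read as the lowest concentration giving complete or virtually complete inhibition of visible growth.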

[3] = system: Staphylococcus epidermidis; assay: Antibacterial activity against Staphylococcus epidermidis after 17 hrs by serial two fold dilution method; type: functional; method in brief: as §1
[4] = system: Enterococcus faecalis; assay: Antibacterial activity against Staphylococcus faecalis after 17 hrs by serial two fold dilution method; type: functional; method in brief: as §1
[5] = system: Streptococcus pneumoniae; assay: Antibacterial activity against Streptococcus pneumoniae after 17 hrs by serial two fold dilution method; type: functional; method in brief: as §1
[6] = system: Streptococcus pyogenes; assay: Antibacterial activity against Streptococcus pyogenes after 17 hrs by serial two fold dilution method; type: functional; method in brief: as §1
[7] = system: Klebsiella aerogenes; assay: Antibacterial activity against Enterobacter aerogenes after 17 hrs by serial two fold dilution method; type: functional
[8] = system: Enterobacter cloacae; assay: Antibacterial activity against Enterobacter cloacae after 17 hrs by serial two fold dilution method; type: functional
[9] = system: Escherichia coli; assay: Antibacterial activity against Escherichia coli after 17 hrs by serial two fold dilution method; type: functional; method in brief: as §1
[10] = system: Klebsiella pneumoniae; assay: Antibacterial activity against Klebsiella pneumoniae after 17 hrs by serial two fold dilution method; type: functional; method in brief: as §1
[11] = system: Proteus mirabilis; assay: Antibacterial activity against Proteus mirabilis after 17 hrs by serial two fold dilution method; type: functional; method in brief: as §1
[12] = system: Proteus vulgaris; assay: Antibacterial activity against Proteus vulgaris after 17 hrs by serial two fold dilution method; type: functional; method in brief: as §1
[13] = system: Providencia stuartii; assay: Antibacterial activity against Providencia stuartii after 17 hrs by serial two fold dilution method; type: functional; method in brief: as §1
[14] = system: Pseudomonas aeruginosa; assay: Antibacterial activity against Pseudomonas aeruginosa after 17 hrs by serial two fold dilution method; type: functional; method in brief: as §1
[15] = system: Salmonella; assay: Antibacterial activity against Salmonella schottmuelleri after 17 hrs by serial two fold dilution method; type: functional; method in brief: as §1
[16] = system: Staphylococcus aureus; assay: Antibacterial activity against benzylpenicillin-resistant Staphylococcus aureus infected in sc dosed CD1 mouse assessed as host survival administered 1 and 4 hrs after infection measured on day 4; type: functional
Method in brief: (§2)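 Male albino CD-1 mice, 20 (± 1) g, infected intraperitoneally with a bacterial suspension giving uniformly lethal infection. Groups of ten mice were treated subcutaneously with antibiotic at 1 and 4 h post-infection. Survival over 4 days was recorded.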

[17] = system: Streptococcus pyogenes; assay: Antibacterial activity against Streptococcus pyogenes infected in sc dosed CD1 mouse assessed as host survival administered 1 and 4 hrs after infection measured on day 4; type: functional; method in brief: as §2
[18] = system: Escherichia coli; assay: Antibacterial activity against Escherichia coli infected in sc dosed CD1 mouse assessed as host survival administered 1 and 4 hrs after infection measured on day 4; type: functional; method in brief: as §2
[19] = system: Klebsiella pneumoniae; assay: Antibacterial activity against Klebsiella pneumoniae infected in sc dosed CD1 mouse assessed as host survival administered 1 and 4 hrs after infection measured on day 4; type: functional; method in brief: as §2
[20] = system: Proteus mirabilis; assay: Antibacterial activity against Proteus mirabilis infected in sc dosed CD1 mouse assessed as host survival administered 1 and 4 hrs after infection measured on day 4; type: functional; method in brief: as §2
[21] = system: Salmonella; assay: Antibacterial activity against Salmonella schottmuelleri infected in sc dosed CD1 mouse assessed as host survival administered 1 and 4 hrs after infection measured on day 4; type: functional; method in brief: as §2
[22] = system: Neisseria gonorrhoeae; assay: Antibacterial activity against Neisseria gonorrhoeae after 17 hrs by serial two fold dilution method; type: functional, organism-based
[23] = system: Haemophilus influenzae; assay: Antibacterial activity against Haemophilus influenzae after 17 hrs by serial two fold dilution method; type: functional, organism-based
[24] = system: Bacteroides fragilis; assay: Antibacterial activity against Bacteroides fragilis after 17 hrs by serial two fold dilution method; type: functional, organism-based
[25] = system: Fusobacterium varium; assay: Antibacterial activity against Fusobacterium varium after 17 hrs by serial two fold dilution method; type: functional, organism-based

Structure (SMILES) | MIC [1] [µg/mL] | MIC [2] [µg/mL] | MIC [3] [µg/mL] | MIC [4] [µg/mL] | MIC [5] [µg/mL] | MIC [6] [µg/mL] | MIC [7] [µg/mL] | MIC [8] [µg/mL] | MIC [9] [µg/mL] | MIC [10] [µg/mL] | MIC [11] [µg/mL] | MIC [12] [µg/mL] | MIC [13] [µg/mL] | MIC [14] [µg/mL] | MIC [15] [µg/mL] | also measured
CCOC(=O)C(C(=O)N[C@@H]1C(=O)N2C(C(=O)O)=C(COC(C)=O)CS[C@H]12)n1cccc1 (stereo partly drawn) | 6.2 (≈ 13.7 µM) | 1.6 (≈ 3.54 µM) | 3.1 (≈ 6.87 µM) | > 100 | 0.4 (≈ 0.886 µM) | 0.4 (≈ 0.886 µM) | 25 (≈ 55.4 µM) | 25 (≈ 55.4 µM) | 25 (≈ 55.4 µM) | 25 (≈ 55.4 µM) | 50 (≈ 111 µM) | > 100 | 12.5 (≈ 27.7 µM) | > 100 | 25 (≈ 55.4 µM) | –
Cc1nnc(SCC2=C(C(=O)O)N3C(=O)[C@@H](NC(=O)Cn4ccc5ccccc54)[C@H]3SC2)s1 | 0.2 (≈ 0.399 µM) | 0.1 (≈ 0.199 µM) | 0.4 (≈ 0.797 µM) | > 100 | ≤ 0.025 | 0.05 (≈ 0.0997 µM) | 100 (≈ 199 µM) | 100 (≈ 199 µM) | 50 (≈ 99.7 µM) | 50 (≈ 99.7 µM) | 50 (≈ 99.7 µM) | > 100 | 25 (≈ 49.8 µM) | > 100 | 25 (≈ 49.8 µM) | –
CC(=O)OCC1=C(C(=O)O)N2C(=O)[C@@H](NC(=O)Cn3cccc3)[C@H]2SC1 | 1.6 (≈ 4.22 µM) | 0.8 (≈ 2.11 µM) | 3.1 (≈ 8.17 µM) | > 100 | 0.4 (≈ 1.05 µM) | 0.4 (≈ 1.05 µM) | > 100 | > 100 | 6.2 (≈ 16.3 µM) | 6.2 (≈ 16.3 µM) | 12.5 (≈ 32.9 µM) | > 100 | 50 (≈ 132 µM) | > 100 | 3.1 (≈ 8.17 µM) | –
CC(=O)OCC1=C(C(=O)O)N2C(=O)[C@@H](NC(=O)Cn3cccc3C=O)[C@H]2SC1 | 1.6 (≈ 3.93 µM) | 0.8 (≈ 1.96 µM) | 3.1 (≈ 7.61 µM) | > 100 | – | 0.4 (≈ 0.982 µM) | > 100 | > 100 | 100 (≈ 245 µM) | 50 (≈ 123 µM) | 100 (≈ 245 µM) | > 100 | > 100 | > 100 | 50 (≈ 123 µM) | –
Cn1nnnc1SCC1=C(C(=O)O)N2C(=O)[C@@H](NC(=O)Cn3ccc4ccccc43)[C@H]2SC1 | 0.2 (≈ 0.412 µM) | 0.1 (≈ 0.206 µM) | 0.4 (≈ 0.824 µM) | > 100 | – | 0.05 (≈ 0.103 µM) | 50 (≈ 103 µM) | 50 (≈ 103 µM) | 12.5 (≈ 25.7 µM) | 12.5 (≈ 25.7 µM) | 50 (≈ 103 µM) | > 100 | 25 (≈ 51.5 µM) | > 100 | 6.2 (≈ 12.8 µM) | –
Cn1nnnc1SCC1=C(C(=O)O)N2C(=O)[C@@H](NC(=O)Cn3cccc3)[C@H]2SC1 | 0.8 (≈ 1.84 µM) | 0.4 (≈ 0.919 µM) | 1.6 (≈ 3.67 µM) | > 100 | 0.1 (≈ 0.23 µM) | 0.1 (≈ 0.23 µM) | 25 (≈ 57.4 µM) | 6.2 (≈ 14.2 µM) | 0.8 (≈ 1.84 µM) | 1.6 (≈ 3.67 µM) | 6.2 (≈ 14.2 µM) | > 100 | 6.2 (≈ 14.2 µM) | > 100 | 0.4 (≈ 0.919 µM) | ED50 [16]: 72 mg/kg; ED50 [17]: 2.3 mg/kg; ED50 [18]: 2.5 mg/kg; ED50 [19]: 67 mg/kg; ED50 [20]: 100 mg/kg; ED50 [21]: 2.5 mg/kg; Activity [22]: inactive; Activity [23]: inactive; Activity [24]: inactive; Activity [25]: inactive
